High-throughput results (PubChem)
An excerpt weighted towards active compounds, which were near 3.6% of everything screened.
RAM network inh: inhibitors of the yeast RAM network, primary screen, dse1pr::URA3 reporter, 5-FOA selection. inhibition, % at 50 µM. S. cerevisiae dse1pr::URA3 reporter, 5-FOA growth OD615, 2 d; analog-sensitive cbk1-as2 kinase mutant strain. 190,000 compounds, 1.8% hits. AID 868, 2007;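 active = inhibition above a set limit, 3 SD over mean compound inhibition, cut at about 8.4% in these data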;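 note: inhibition rescues growth on 5-FOA so higher OD means more RAM inhibition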
BB579 growth dn: growth inhibitors of yeast BB579 in restrictive medium, primary screen, yeast lifespan-shortening project, S. cerevisiae; OD615, 48 h; inhibition, % at 10 µM; 140,000 compounds, 0.51% hits;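 active = inhibition above a set limit, 3 SD over the mean compound inhibition, cut at about 44% in these data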
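Detection: OD615 turbidity measurement; Material: Saccharomyces cerevisiae DeaD strain BB579, replicative lifespan model yeast; Timing: 48 h exposure, 30 °C; Doses: single 10 µM dose; Medium: CSMM-D restrictive synthetic medium containing dextrose (glucose); Controls: amphotericin B at 10 µg/mL as positive control.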
Measles CPE: compounds protecting cells from measles virus cytopathic effect, primary screen, measles RdRp inhibitor project, single point, MLSMR library, absorbance; 140,000 compounds, 1.5% hits; protection (pct of control), % at 4 µM; Measles virus-infected cells, CPE protection; in the data active = protection mostly above about 24%, no sharp cut-off; inactive = mostly below about 26%
Yeast life ext: compounds extending yeast replicative lifespan, primary screen, S. cerevisiae, OD615. inhibition of the nicotinamide effect, % at 10 µM. 130,000 compounds, 0.68% hits. S. cerevisiae growth with nicotinamide; deaD strain in restrictive glucose medium. AID 775, 2007;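 active = inhibition above a set limit, placed 3 SD over the median of all compounds, cut at about 26% in these data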
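Material: Modified budding yeast, DeaD strain | Medium: Restrictive glucose medium | Probe or stimulus: 1.5 mM nicotinamide | Dosing: Single dose 10 µM compound, 0.25% DMSO | Times: 48 h at 30 °C | Technique: OD615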
A number is an active result; - = inactive; . = not tested or not shown; + = active, no number.

SMILES | RAM network inh | BB579 growth dn | Measles CPE | Yeast life ext
Cc1ccc(NC(=O)C2CC(=O)n3ncnc3N2)cc1C (configuration not stated) | - | . | . | .
CCOC(=O)C1CCN(C(=O)CSc2ccccc2Cl)CC1 | - | . | . | .
Cc1nn(-c2ccccc2)c(N)c1Sc1ccccc1[N+](=O)[O-] | - | - | 46 | -
Cc1cc(C)cc(NC(=O)Cn2c(-c3ccccc3Cl)nc3ccccc32)c1 | - | - | 35 | -
Cc1cc(C)nc(SCCn2c(N3CC(C)OC(C)C3)nc3c2c(=O)n(C)c(=O)n3C)n1 (configuration not stated) | - | . | . | .
Cn1c(N2CCN(C(=O)NC34CC5CC(CC(C5)C3)C4)CC2)nc2ccccc21 | - | - | - | .
O=C(CNC(=O)c1cccs1)NCC(=O)OCc1cccc(Cl)c1 | - | - | + | -
Cc1ccnn2cc3c(=O)n(C)c(=O)n(C)c3c12 | - | 63.7 | - | -
O=C(c1ccc(F)cc1)N1CCN(c2cc(=O)[nH]nc2-c2ccccc2)CC1 | - | - | 39 | -
CCN1C=CC(=C2C(=O)c3ccccc3C2=O)C=C1 | - | - | 39.6 | -
CCc1cc2cc(C)cc(C)c2[nH]c1=S | - | . | . | .
CCOC(=O)C1=C(C)Nc2ccccc2N=C1NC(=O)c1ccc(Cl)c(S(=O)(=O)N2CCCC2)c1 | 8.7 | . | . | .
CC(C)c1ccc(C2C3CSCC=C3C(C#N)=C(N)C2(C#N)C#N)cc1 (configuration not stated) | - | - | - | 29
Cc1ccc(N/C(SCc2ccccc2C)=C(/C#N)C(=O)NCc2ccco2)cc1C | - | - | - | -
COc1ccc(NCc2nc3ccccc3n2CCOc2ccc(C)cc2)cc1 | - | 92 | - | -
C/C(N)=C(/C#N)C(=O)CSc1nc2ccccc2c(=O)n1-c1ccc(C)cc1 | - | - | - | -
CCCC(=O)Nc1ccc2oc(-c3ccncc3)nc2c1 | - | - | 37.1 | -
CC(C)C(=O)NC(c1ccco1)c1ccc2cccnc2c1O (configuration not stated) | - | - | - | -
Cc1cccc(OCCC(=O)Nc2ccc(F)c(Cl)c2)c1 | - | - | - | -
O=C(Nc1ccccc1)n1ccc(-c2ccc(-n3ccnc3)cc2)n1 | - | . | . | .
Cc1ccc(C(=O)N2CCN(c3cc(=O)[nH]nc3-c3ccccc3)CC2)cc1 | - | - | 38 | -
COc1cnc(-c2ccccc2)nc1Oc1ccc(C(C)(C)C)cc1 | 11 | - | . | -
COC(=O)C1=C(C(=O)OC)C2C(C)=CC(C)=CN2C(C(=O)OC)=C1C(=O)OC (configuration not stated) | - | - | - | -
COC(=O)[C@@H](NC(=O)Nc1ccc(S(N)(=O)=O)cc1)C(C)C | - | - | 30.7 | -
Cc1ccc(C2CC(=O)C(C=NCCN3CCN(C(=S)Nc4ccccc4)CC3)=C(O)C2)cc1 (configuration not stated) | - | . | . | .
SMILES | RAM network inh | BB579 growth dn | Measles CPE | Yeast life ext
c1ccc(SCCc2ccncc2)cc1 | - | - | - | -
CCOC(=O)C1(C)NC(c2ccco2)C2C(=O)N(C)C(=O)C21 (configuration not stated) | - | . | . | .
CCOC(=O)c1c(C)oc2c1c(C=NCC1CCCO1)c(O)c1ccccc12 (configuration not stated) | - | - | - | 29
COc1cc(NC(c2ccccc2)c2ccccc2)cc(OC)c1OC | 8.4 | . | . | .
CCCn1c(NC(=O)C2COc3ccccc3O2)nc2ccccc21 (configuration not stated) | 8.6 | - | - | -
Cc1cccc(OCCC(=O)Nc2ccc(S(=O)(=O)N3CCCC3)cc2)c1 | - | - | - | -
Nc1c(C(=O)NCCN2CCOCC2)c2nc3ccccc3nc2n1-c1ccccc1 | - | - | - | -
CC(=O)NC1=NN(C(C)=O)C(c2ccccn2)S1 (configuration not stated) | - | . | . | .
CCc1ccc(-n2c(C)nc3cc(C(=O)NCc4cccnc4)ccc32)cc1 | - | . | . | .
CC(=O)Nc1ccccc1OC(C)C(=O)NC(C)c1ccc(F)cc1 (configuration not stated) | - | - | - | -
CSc1ccc(C(=O)C2CCCN(S(=O)(=O)N(C)C)C2)cc1 (configuration not stated) | 10 | . | . | .
COc1cc(S(=O)(=O)N(Cc2cccs2)CC2CCCO2)ccc1-n1cnnn1 (configuration not stated) | - | - | - | -
COC(=O)c1cc(OC)c(OC)cc1NC(=S)N1CCN(c2ccccn2)CC1 | - | . | . | .
CCCCc1ccc(NC(=O)COc2ccc(C(=O)Nc3ccccc3OCC)cc2)cc1 | 8.7 | - | - | -
Nc1c2c(nc3sc4c(c13)CCCCC4)CCCCC2 | - | - | 49 | -
N/C(=N\OC(=O)COc1ccc2ccccc2c1Br)c1ccccn1 | 9.1 | . | . | .
Clc1ccc(N/N=C/c2ccncc2)cc1Cl | - | 49.3 | - | -
Cc1ccc(S(=O)(=O)N2CCN(c3cc4c(cc3[N+](=O)[O-])n(C)c(=O)n4C)CC2)cc1 | - | - | - | -
CCNC(=S)N(CCc1c(C)[nH]c2ccc(C)cc12)Cc1cccs1 | - | . | . | .
Cc1cccc(NC(=S)NCc2ccc(F)cc2)c1 | - | - | - | -
CCn1c(CNc2ccc(C)cc2)nnc1SCC(N)=O | - | - | - | .
CCOC(=O)Cn1c(-c2nonc2NC(=O)c2ccccc2F)nc2ccccc21 | - | - | 50 | -
Cc1cc(SCC(=O)OCC(=O)NC(C)c2ccccc2)c(C)cc1Br (configuration not stated) | 10.1 | - | - | -
CC1CCCN(S(=O)(=O)c2ccc(C(=O)Nc3ccccc3-c3nc4ccccc4[nH]3)cc2)C1 (configuration not stated) | 9.8 | - | - | -
N#Cc1nc(-c2ccc(OCc3ccccc3)cc2)oc1NCc1cccnc1 | - | - | - | -
SMILES | RAM network inh | BB579 growth dn | Measles CPE | Yeast life ext
CCOCc1c(C(=O)OCC(=O)Nc2ccc(C)c(S(=O)(=O)N(C)C)c2)oc2ccccc12 | 8.7 | - | - | -
CCn1ncc(Br)c1C(=O)Nc1ccc2c(c1)OCCO2 | - | . | . | .
CCOC(=O)c1cc(-c2ccccc2)sc1NC(=O)CSc1nnnn1C | 8.4 | - | - | -
C=CCn1c(SCc2ccccc2)nc2scc(-c3ccc(C)o3)c2c1=O | 10.9 | - | - | -
COC(=O)c1cccc(S(=O)(=O)N(Cc2ccco2)Cc2cc3ccc(OC)cc3[nH]c2=O)c1 | - | - | - | -
CC(C)C(C)(C#N)NC(=O)CSc1nc(C2CCCCC2)n(-c2ccccc2)n1 (configuration not stated) | - | - | - | -
